Laboratory results as given in publication PMC2735267 (Neuropharmacology, 2009).
Like-named read-outs stand apart in the source and are kept apart here.

Experiments:
β4*-nAChR = β4*-nAChR (Mus musculus, UniProt Q8R493+Q8R4G9); assay: biochemical; assay type: binding, C57BL/6J mice; conditions: read-out: [125I]epibatidine (β2 -/-) Ki; inferior colliculi, β2-/- mice; 200 pM ligand
[1] = system: cytisine-resistant [125I]epibatidine binding sites (mixed population of nAChR); conditions: membranes, any brain region analyzed; 0.2 mg/kg/h iv 7 days
[2] = system: A85380-resistant [125I]epibatidine binding sites (mainly α3β4* nAChR); conditions: membranes; 0.2 mg/kg/h iv 7 days
α7* nAChR binding sites = assay type: in vivo, DBA/2J mice; conditions: cerebral cortex membranes; 0.2 mg/kg/h iv 7 days
[3] = system: cytisine-resistant [125I]epibatidine binding sites; conditions: for Cytisine-resistant [125I]epibatidine binding: 3-IC 0.2 mg/kg/h iv 7 days; for Cytisine-resistant [125I]epibatidine binding % change: 3-IC 0.2 mg/kg/h iv 7 days vs saline
β4 null mutant mice = assay: 3-IC-induced hypothermia in β4 null mutant and wild-type mice; assay type: in vivo, mouse; conditions: 0.2 mg/kg ip
Procedure, shortened: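 Null mutants were backcrossed onto C57BL/6J for at least 10 generations, genotyped from tail DNA, and compared with wild-type mice (β2-/- n = 5; β4-/- n = 5). Test compound was given at 0.2 mg/kg IP in 10 µl/g body weight. Rectal temperature was taken every 5 minutes with a peanut-oil-lubricated probe inserted 1.5 cm. Data are mean ± SEM, analysed by repeated-measures ANOVA (time × genotype).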

[3H]dopamine release = read-out: EC50 [3H]dopamine release; rat striatal synaptosomes; ref Abin-Carriquiry et al., 2006; cited from earlier work
DBA/2J mice = assay: Chronic intravenous 3-IC infusion and tolerance test; assay type: in vivo, mouse
[4] = system: [3H]noradrenaline release; conditions: read-out: EC50 [3H]noradrenaline release; rat hippocampal slices; ref Abin-Carriquiry et al., 2006; cited from earlier work
human α7 = conditions: read-out: Ki human α7; expressed in Xenopus oocytes; ref Slater et al., 2003; cited from earlier work
[5] = dorsolateral geniculate nucleus
[6] = superior colliculus (optic nerve)
[7] = superior colliculus (sup. gray)

Sequence of β4*-nAChR (Q8R493 21-495): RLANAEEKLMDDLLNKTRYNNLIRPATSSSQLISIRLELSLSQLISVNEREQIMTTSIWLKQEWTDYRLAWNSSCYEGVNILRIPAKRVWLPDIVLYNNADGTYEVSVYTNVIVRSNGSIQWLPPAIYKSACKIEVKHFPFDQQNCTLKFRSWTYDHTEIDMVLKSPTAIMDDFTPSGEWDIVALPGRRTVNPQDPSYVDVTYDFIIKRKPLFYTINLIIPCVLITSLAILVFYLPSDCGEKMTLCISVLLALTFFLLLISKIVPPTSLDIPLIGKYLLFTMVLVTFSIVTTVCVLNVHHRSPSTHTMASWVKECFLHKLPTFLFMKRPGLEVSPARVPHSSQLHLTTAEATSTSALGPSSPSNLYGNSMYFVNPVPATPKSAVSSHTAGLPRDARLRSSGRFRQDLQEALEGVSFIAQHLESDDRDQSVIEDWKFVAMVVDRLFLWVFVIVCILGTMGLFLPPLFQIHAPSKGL
Sequence of β4*-nAChR (Q8R4G9 26-499): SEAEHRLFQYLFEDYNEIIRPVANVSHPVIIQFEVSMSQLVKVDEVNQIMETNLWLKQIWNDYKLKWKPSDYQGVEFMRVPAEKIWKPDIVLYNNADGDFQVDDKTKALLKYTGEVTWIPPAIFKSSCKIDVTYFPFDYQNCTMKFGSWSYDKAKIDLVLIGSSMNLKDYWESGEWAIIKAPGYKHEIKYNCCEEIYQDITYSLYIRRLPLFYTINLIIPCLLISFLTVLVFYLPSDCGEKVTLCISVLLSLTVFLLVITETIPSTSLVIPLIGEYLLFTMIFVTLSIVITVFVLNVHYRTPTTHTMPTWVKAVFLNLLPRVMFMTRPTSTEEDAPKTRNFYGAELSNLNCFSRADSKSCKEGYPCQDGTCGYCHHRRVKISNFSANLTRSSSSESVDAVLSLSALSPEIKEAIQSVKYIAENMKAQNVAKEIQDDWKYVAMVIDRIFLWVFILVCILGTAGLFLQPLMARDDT

With `O=c1c(I)ccc2n1C[C@@H]1CNC[C@H]2C1` [3-IC, 3-iodocytisine] the Ki (β4*-nAChR) was 0.25 ± 0.04 nM, the “density of cytisine-resistant [125I]epibatidine binding sites vs saline” value [1] was “No significant differences” and the “A85380 resistant component of [125I]epibatidine binding” value [2] was “unmodified”. The “increase in [125I]α-bungarotoxin binding sites compared to saline” value (α7* nAChR binding sites) was 58%, the “Cytisine-resistant [125I]epibatidine binding” value ([3]; anterior olfactory nucleus) was 13.27 ± 2.48 fmol/mg and the “Cytisine-resistant [125I]epibatidine binding” value ([3]; anteromedial thalamic nucleus) was 3.97 ± 0.25 fmol/mg. For the same compound, the “Cytisine-resistant [125I]epibatidine binding % change” value ([3]; anteromedial thalamic nucleus) was 22.0%, the “cytisine-resistant [125I]epibatidine sites after chronic treatment” value ([3]; autoradiography, 0.2 mg/kg/h iv 7 days) was “not affected” and the “Cytisine-resistant [125I]epibatidine binding” value ([3]; caudate putamen) was 2.39 ± 0.29 fmol/mg. For the same compound, the “Cytisine-resistant [125I]epibatidine binding % change” value ([3]; caudate putamen) was 18.2%, the “Cytisine-resistant [125I]epibatidine binding” value ([3]; cingulate cortex) was 1.25 ± 0.13 fmol/mg and the “Cytisine-resistant [125I]epibatidine binding % change” value ([3]; cingulate cortex) was 26.9%. For the same compound, the “Cytisine-resistant [125I]epibatidine binding” value ([3]; dentate gyrus (granular layer)) was 1.15 ± 0.06 fmol/mg, the “Cytisine-resistant [125I]epibatidine binding % change” value ([3]; dentate gyrus (granular layer)) was 17.3% and the “Cytisine-resistant [125I]epibatidine binding” value [3, 5] was 9.89 ± 0.66 fmol/mg. For the same compound, the “Cytisine-resistant [125I]epibatidine binding % change” value [3, 5] was -2.8%, the “Cytisine-resistant [125I]epibatidine binding” value ([3]; dorsomedial thalamic nucleus) was 3.78 ± 0.50 fmol/mg and the “Cytisine-resistant [125I]epibatidine binding % change” value ([3]; dorsomedial thalamic nucleus) was 5.3%. For the same compound, the “Cytisine-resistant [125I]epibatidine binding” value ([3]; fasciculus retroflexus) was 63.47 ± 4.86 fmol/mg, the “Cytisine-resistant [125I]epibatidine binding % change” value ([3]; fasciculus retroflexus) was 3.1% and the “Cytisine-resistant [125I]epibatidine binding” value ([3]; hippocampus (CA1-3)) was 0.98 ± 0.06 fmol/mg. The “Cytisine-resistant [125I]epibatidine binding % change” value ([3]; hippocampus (CA1-3)) was 20.2%, the “Cytisine-resistant [125I]epibatidine binding” value ([3]; inferior colliculus (central)) was 4.00 ± 1.42 fmol/mg and the “Cytisine-resistant [125I]epibatidine binding % change” value ([3]; inferior colliculus (central)) was 68.2%. For the same compound, the “Cytisine-resistant [125I]epibatidine binding” value ([3]; inferior colliculus (dorsal)) was 10.17 ± 2.62 fmol/mg, the “Cytisine-resistant [125I]epibatidine binding % change” value ([3]; inferior colliculus (dorsal)) was 67.7% and the “Cytisine-resistant [125I]epibatidine binding” value ([3]; inferior colliculus (external)) was 2.55 ± 0.19 fmol/mg. For the same compound, the “Cytisine-resistant [125I]epibatidine binding % change” value ([3]; inferior colliculus (external)) was 24.2%, the “Cytisine-resistant [125I]epibatidine binding” value ([3]; interpeduncular nucleus) was 211.95 ± 31.83 fmol/mg and the “Cytisine-resistant [125I]epibatidine binding” value ([3]; medial geniculate nucleus) was 4.43 ± 0.80 fmol/mg. For the same compound, the “Cytisine-resistant [125I]epibatidine binding % change” value ([3]; medial geniculate nucleus) was 38.1%, the “Cytisine-resistant [125I]epibatidine binding” value ([3]; medial habenula) was 282.84 ± 31.53 fmol/mg and the “Cytisine-resistant [125I]epibatidine binding % change” value ([3]; medial habenula) was -13.5%. The “Cytisine-resistant [125I]epibatidine binding” value ([3]; nucleus accumbens) was 1.95 ± 0.21 fmol/mg, the “Cytisine-resistant [125I]epibatidine binding % change” value ([3]; nucleus accumbens) was 12.9% and the “Cytisine-resistant [125I]epibatidine binding” value ([3]; olfactory tubercle) was 2.9 ± 0.5 fmol/mg. The “Cytisine-resistant [125I]epibatidine binding % change” value ([3]; olfactory tubercle) was -17.1%, the “Cytisine-resistant [125I]epibatidine binding” value ([3]; optic tract) was 1.75 ± 0.22 fmol/mg and the “Cytisine-resistant [125I]epibatidine binding % change” value ([3]; optic tract) was 26.1%. For the same compound, the “Cytisine-resistant [125I]epibatidine binding” value ([3]; parietal cortex (layers 1-3)) was 0.62 ± 0.06 fmol/mg, the “Cytisine-resistant [125I]epibatidine binding % change” value ([3]; parietal cortex (layers 1-3)) was 24.6% and the “Cytisine-resistant [125I]epibatidine binding” value ([3]; parietal cortex (layers 4-6)) was 1.29 ± 0.07 fmol/mg. For the same compound, the “Cytisine-resistant [125I]epibatidine binding % change” value ([3]; parietal cortex (layers 4-6)) was 45.9%, the “Cytisine-resistant [125I]epibatidine binding” value ([3]; retrosplenial Cortex) was 1.63 ± 0.11 fmol/mg and the “Cytisine-resistant [125I]epibatidine binding % change” value ([3]; retrosplenial Cortex) was 35.8%. The “Cytisine-resistant [125I]epibatidine binding” value ([3]; subiculum) was 1.89 ± 0.10 fmol/mg, the “Cytisine-resistant [125I]epibatidine binding” value ([3]; substantia nigra) was 1.6 ± 0.2 fmol/mg and the “Cytisine-resistant [125I]epibatidine binding % change” value ([3]; substantia nigra) was 6.7%. For the same compound, the “Cytisine-resistant [125I]epibatidine binding” value [3, 6] was 3.21 ± 0.14 fmol/mg, the “Cytisine-resistant [125I]epibatidine binding % change” value [3, 6] was 0.5% and the “Cytisine-resistant [125I]epibatidine binding” value [3, 7] was 11.25 ± 0.12 fmol/mg. The “Cytisine-resistant [125I]epibatidine binding % change” value [3, 7] was 10.8%, the “Cytisine-resistant [125I]epibatidine binding” value ([3]; ventral tegmental area) was 3.4 ± 0.69 fmol/mg and the “Cytisine-resistant [125I]epibatidine binding % change” value ([3]; ventral tegmental area) was 20.5%. For the same compound, the “Cytisine-resistant [125I]epibatidine binding” value ([3]; ventromedial thalamic nucleus) was 3.29 ± 0.46 fmol/mg, the “Cytisine-resistant [125I]epibatidine binding % change” value ([3]; ventromedial thalamic nucleus) was 13.4% and the “Cytisine-resistant [125I]epibatidine binding” value ([3]; zona incerta) was 2.34 ± 0.22 fmol/mg. For the same compound, the maximal hypothermia (β4 null mutant mice; β4+/+ mice) was 7.9 ± 0.3 °C, the maximal hypothermia (β4 null mutant mice; β4-/- mice) was 2.9 ± 0.4 °C and the EC50 ([3H]dopamine release) was 11 nM. For the same compound, the “tolerance after chronic infusion” value (DBA/2J mice; 0.2 mg/kg/h iv 7 days) was “did not elicit tolerance”, the “decrease of body temperature during infusion” value (DBA/2J mice; after 24 hours of continuous intravenous infusion of 0.5 mg/kg/h) was 13 ± 0.3 °C and the “infusion doses that elicited tremors” value (DBA/2J mice; continuous intravenous infusion) was “higher than 0.2 mg/kg/h”. The EC50 [4] was 220 nM and the Ki (human α7) was 7 nM.
